In data set [1] the test system is Brain. In words: Drug uptake in rat brain at 15 mg/kg, iv after 60 mins post-radiotracer administration. It counts as ADME, organism-based. The arrangement: dose 15 mg/kg, route intravenous. Particulars: in vivo, 1 h.
Data set [2] deals with Brain. In words: Drug uptake in rat brain after 25 mins. It counts as ADME, tissue-based. Particulars: in vivo. In short, it runs like this:
(§1)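 Naïve rats under isoflurane anaesthesia (1.5–2% maintenance), warmed to about 38 °C, with femoral artery and vein catheters. Baseline dynamic PET, whole-brain TACs expressed as SUV. Arterial blood sampled frequently and gamma-counted.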

Data set [3] deals with Brain. In words: Drug uptake in rat brain at 5 mg/kg, iv after 60 mins post-radiotracer administration. It counts as ADME, organism-based. The arrangement: dose 5 mg/kg, route intravenous. The settings on record: in vivo, 1 h.
Data set [4] concerns Brain. The data set is described as follows: Biodistribution in mouse brain. Particulars: in vivo. It counts as ADME, organism-based. In outline:
(§2)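 Mice (wild-type, Mdr1a/b(−/−), Bcrp1(−/−), Mdr1a/b(−/−)Bcrp1(−/−); n = 3 per type) under isoflurane anaesthesia, warmed to about 38 °C. Whole-brain SUV taken at 25 min. Brain-to-blood ratio = individual brain SUV ÷ mean whole-blood SUV from separate groups, with blood drawn retro-orbitally at 25 min and gamma-counted.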

In data set [5] the target is T1, Broad substrate specificity ATP-binding cassette transporter ABCG2 (Homo sapiens, UniProt Q9UNQ0).
T1 sequence (Q9UNQ0 whole entry): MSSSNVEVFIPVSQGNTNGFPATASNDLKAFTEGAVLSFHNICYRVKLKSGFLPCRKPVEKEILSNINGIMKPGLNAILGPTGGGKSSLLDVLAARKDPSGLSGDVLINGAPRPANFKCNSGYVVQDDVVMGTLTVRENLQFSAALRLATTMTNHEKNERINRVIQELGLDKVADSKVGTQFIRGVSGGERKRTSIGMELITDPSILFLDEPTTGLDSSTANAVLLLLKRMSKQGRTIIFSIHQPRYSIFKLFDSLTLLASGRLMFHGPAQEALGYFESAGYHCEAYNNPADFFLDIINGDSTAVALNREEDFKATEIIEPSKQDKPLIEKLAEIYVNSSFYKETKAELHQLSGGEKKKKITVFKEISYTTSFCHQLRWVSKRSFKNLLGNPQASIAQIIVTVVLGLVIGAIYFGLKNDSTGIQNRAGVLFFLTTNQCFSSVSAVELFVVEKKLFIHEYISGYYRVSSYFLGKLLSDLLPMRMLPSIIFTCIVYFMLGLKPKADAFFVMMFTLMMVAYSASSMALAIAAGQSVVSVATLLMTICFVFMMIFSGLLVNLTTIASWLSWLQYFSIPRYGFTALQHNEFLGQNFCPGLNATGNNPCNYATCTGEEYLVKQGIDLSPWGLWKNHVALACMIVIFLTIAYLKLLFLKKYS
In words: Inhibition of BCRP.

The nature of data set [6]: Inhibition of MRP.
A short description of data set [7]: Ratio of drug level from brain to blood in MDR1a/b deficient FVB mouse. It counts as ADME, tissue-based. The settings on record: brain and blood. In short, it runs like this:
as §2

For data set [8], the system named is Brain. The data set is described as follows: Decrease in binding in BCRP1 deficient FVB mouse brain. The settings on record: in vitro.
Data set [9] can be described thus: Ratio of drug level from brain to blood in MDR1a/b and BCRP1 deficient FVB mouse. It counts as ADME, tissue-based. In short, it runs like this: as §2
The test system of data set [10] is Brain. In words: Drug uptake in rat brain after 0.5 to 1.3 mins. Format: ADME, tissue-based. The settings on record: in vivo. In short, it runs like this:
as §1

Data set [11] deals with Brain. In words: Decrease in binding in MDR1a/b and BCRP1 deficient FVB mouse brain. The settings on record: in vitro.
Data set [12] is described as follows: Ratio of drug level from brain to blood in BCRP1 deficient FVB mouse. Format: ADME, tissue-based. The settings on record: brain and blood. In outline:
(§3)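 Single 60-min dynamic PET scan, whole brain outlined, SUV read at 25 min. Venous blood drawn retro-orbitally at 25 min in separate groups, gamma-counted and decay-corrected. Brain SUV of each animal divided by mean blood SUV of that group.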

The nature of data set [13]: Ratio of drug level from brain to blood in wild type FVB mouse. Format: ADME, tissue-based. The settings on record: brain and blood. In outline: as §3
Data set [14] concerns Brain. The data set is described as follows: Decrease in binding in MDR1a/b deficient FVB mouse brain. Particulars: in vitro.

Usually Kp stands for tissue or fluid exposure divided by exposure in the circulation.

Each structure is given as a SMILES string. Active and inactive are the calls of the source. The rule behind the calls is not given here.

As to `COc1cc2c(cc1OC)CN(CCc1ccc(NC(=O)c3cccc4c(=O)c5cccc(OC)c5[nH]c34)cc1)CC2` [ELACRIDAR], the SUV is recorded as 0.43 with Brain [1], 0.19 in the data set on Brain [2] and 0.71 in the data set with Brain [3].
As to `COc1cc2c(cc1OC)CN(CCc1ccc(NC(=O)c3cc(OC)c(OC)cc3NC(=O)c3cnc4ccccc4c3)cc1)CC2` [TARIQUIDAR], the Activity in the data set with Brain [4] worked out at 24%. Besides, in data set [5], the “inhibition (INH)” value is recorded as “Active”. For the same molecule, in [6], the inhibition entry is “Active”.
`COc1cc2c(cc1OC)CN(CCc1ccc(NC(=O)c3cc(O[11CH3])c(OC)cc3NC(=O)c3cnc4ccccc4c3)cc1)CC2` [[11C]TARIQUIDAR]: the concentration ratio (Kp) in [7] was found to be 3.4; in data set [9] it was 14.5; in data set [12] it was 1.8; in data set [13] it was 1. The “% decrease in binding” value in the data set on Brain [8] was determined as 41%; in the data set on Brain [11], 46%; in the data set on Brain [14], 49%. In the data set with Brain [10], the SUV is reported as 0.71.

The record behind these values is ChEMBL document CHEMBL1212846, “Synthesis and in vivo evaluation of [11C]tariquidar, a positron emission tomography radiotracer based on a third-generation P-glycoprotein inhibitor” (Bioorg Med Chem, 2010).
